Data on 20 compounds can be found in ChEMBL document CHEMBL3244350, “Antitumor and antiinflammatory agents: N-benzoyl-protected cyanomethyl esters of amino acids” (J Med Chem, 1979).

Data set [1] deals with Mus musculus. The experiment in a line: Antitumor activity against mouse P388 cells allografted in DBA/2 mouse assessed as tumor growth inhibition at 20 mg/kg, ip qd for 2 weeks (reference value: 100%). Format: functional. To be noted: route intraperitoneal. The procedure, abridged:
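DBA/2 male mice (20 g) implanted with 10^6 P-388 cells on day 0, then dosed ip at 20 mg/kg/day for 2 weeks. T/C computed by the NIH protocol; T/C ≥120 counted as significant. 5-Fluorouracil served as internal standard.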

The test system of data set [2] is Mus musculus. The data set is described as follows: Antitumor activity against mouse EAC allografted in CF1 mouse assessed as ascrit fluid volume at 20 mg/kg, ip qd for 7 days (reference value: 6.63 +/- 1.24 mL). Format: functional. To be noted: route intraperitoneal.
The species named for data set [3] is Mus musculus. The experiment in a line: Toxicity in CF1 mouse. Format: organism-based. To be noted: in vivo.
Data set [4] concerns Mus musculus. The data set is described as follows: Antitumor activity against mouse EAC allografted in CF1 mouse assessed as tumor growth inhibition at 20 mg/kg, ip qd for 7 days (reference value: 0%). Format: functional. To be noted: 168 h, route intraperitoneal.
Data set [5] has as its system Mus musculus. The experiment in a line: Antiinflammatory activity in CF1 mouse assessed as increase in foot weight at 20 mg/kg, ip administered 3 hrs and 30 mins prior to carrageenan-challenge measured after 3 hrs (reference value: 97 +/- 10 mg). To be noted: route intraperitoneal. Format: functional.
Data set [6] deals with Mus musculus. The experiment in a line: Antiinflammatory activity in CF1 mouse assessed as inhibition of carrageenan-induced paw edema at 20 mg/kg, ip administered 3 hrs and 30 mins prior to carrageenan-challenge measured after 3 hrs (reference value: 0%). Type of data set: functional. To be noted: route intraperitoneal. On the technique in general: The carrageenan paw model is a standard test of acute inflammation.

Data set [7] concerns Mus musculus. The experiment in a line: Antitumor activity against mouse P388 cells allografted in DBA/2 mouse assessed as host survival on day 7 at 20 mg/kg, ip qd for 2 weeks. To be noted: route intraperitoneal. Format: functional. The method, boiled down:
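P388 leukemia in male DBA/2 mice (20 g): 10⁶ cells implanted on day 0. Compounds were given ip at 20 (mg/kg)/day for 2 weeks. Survival was expressed as T/C by the NIH protocol; T/C > 120 counted as significant. 5-Fluorouracil was the internal standard.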

The test system of data set [8] is Mus musculus. The data set is described as follows: Antitumor activity against mouse EAC allografted in CF1 mouse assessed as host survival on day 7 at 20 mg/kg, ip qd for 7 days. Type of data set: functional, organism-based. The arrangement: dose 20 mg/kg.
The test system of data set [9] is Mus musculus. The data set is described as follows: Immunosuppressive activity in mouse splenic lymphocytes isolated from 25 mg/kg, ip on days 2,3 and 4 treated CF1 mouse assessed as reduction in sheep red blood cell antigen-induced plaque-forming response (reference value: 100%). To be noted: route intraperitoneal. The arrangement: scale not given: the % may be the effect or the level left.

Structures are written as SMILES. The source made the active and inactive calls. The rule behind the calls is not given here.

By inhibition in vivo is commonly meant the percentage by which the read-out fell short of the control. In the case of `CC(C)C(NC(=O)c1ccccc1)C(=O)OCC#N` (stereo not given), the T/C in the data set with Mus musculus [1] amounted to 109. Further, the Activity is 0.07 mL with Mus musculus [2], “Non-toxic” in the data set listed under Mus musculus [3] and 82 mg in the data set on Mus musculus [5]. In addition, the inhibition in vivo at 20 mg/kg with Mus musculus [4] came out at 99.9%; in the data set with Mus musculus [6], 24%. Moreover, the Survival in the data set with Mus musculus [7] worked out at 10.5 days.
`Cc1ccc(S(=O)(=O)N[C@@H](Cc2ccccc2)C(=O)OCC#N)cc1`: in the data set on Mus musculus [1], the T/C came out at 94. Also, the Activity in the data set on Mus musculus [2] was 0.4 mL; in the data set filed under Mus musculus [3], “Non-toxic”; in the data set on Mus musculus [5] it was 69 mg. In addition, the inhibition in vivo at 20 mg/kg was 97% in the data set on Mus musculus [4] and 21% in the data set on Mus musculus [6]. In addition, the Survival with Mus musculus [7] is 9.1 days.
For `N#CCOC(=O)CCNC(=O)c1ccccc1`, the Activity with Mus musculus [2] is 4.96 mL; in the data set listed under Mus musculus [3], “Non-toxic”; in the data set on Mus musculus [5], 75 mg. Further, the inhibition in vivo at 20 mg/kg was 11.6% in the data set with Mus musculus [4] and 31% in the data set on Mus musculus [6].
Taken in the same sequence, the figures for `N#CCOC(=O)[C@H](Cc1ccccc1)NC(=O)c1ccccc1` were 1.8 mL, “Non-toxic”, 43 mg, 47% and 51%.
`N#CCOC(=O)[C@@H]1CCCN1C(=O)c1ccccc1`: in the data set on Mus musculus [1], the T/C is recorded as 93. Also, the Activity in the data set on Mus musculus [2] is 2.93 mL; in the data set listed under Mus musculus [3], “Non-toxic”; with Mus musculus [5], 67 mg. The figures for the inhibition in vivo at 20 mg/kg in the data set on Mus musculus [4] and with Mus musculus [6] were 59.3% and 39%, respectively. Moreover, in the data set on Mus musculus [7], the Survival stood at 9 days.
Regarding `O=c1[nH]cc(F)c(=O)[nH]1` [FLUOROURACIL], in the data set with Mus musculus [1], the T/C is 186. In addition, the Survival in the data set on Mus musculus [7] came to 18 days.
Consider `N#CCOC(=O)[C@H](Cc1ccccc1)NC(=O)[C@H](Cc1ccccc1)NC(=O)OCc1ccccc1`, for which the values for the Activity with Mus musculus [2], in the data set filed under Mus musculus [3] and in the data set on Mus musculus [5] were 2.1 mL, “Non-toxic” and 61 mg, respectively. For the same compound, the inhibition in vivo at 20 mg/kg in the data set with Mus musculus [4] stood at 43%; in the data set on Mus musculus [6], 30%.
As for `N#CCOC(=O)CNC(=O)c1ccccc1`, the T/C in the data set with Mus musculus [1] is 109. Further, the values for the Activity in the data set with Mus musculus [2], in the data set listed under Mus musculus [3] and with Mus musculus [5] were 2.85 mL, “Non-toxic” and 55 mg, respectively. The inhibition in vivo at 20 mg/kg is 40.2% with Mus musculus [4] and 50% in the data set on Mus musculus [6]. Also, the result in the data set on Mus musculus [8] was Active. Moreover, the Survival in the data set on Mus musculus [7] worked out at 10.5 days.
Regarding `N#CCOC(=O)CCCNC(=O)c1ccccc1`, the T/C in the data set on Mus musculus [1] is recorded as 104. In addition, the results for the Activity in the data set with Mus musculus [2], in the data set listed under Mus musculus [3] and in the data set on Mus musculus [5] were 2.78 mL, “Non-toxic” and 68 mg, respectively. Further, the inhibition in vivo at 20 mg/kg is 43.1% in the data set with Mus musculus [4] and 37% with Mus musculus [6]. Further, in the data set with Mus musculus [7], the Survival came to 10 days.
Take `CC(=O)N[C@@H](Cc1ccccc1)C(=O)OCC#N`: the figures for the Activity in the data set on Mus musculus [2], in the data set listed under Mus musculus [3] and with Mus musculus [5] were 3.9 mL, “Non-toxic” and 49 mg, respectively. The inhibition in vivo at 20 mg/kg in the data set with Mus musculus [4] came to 16%; in the data set with Mus musculus [6], 44%. For the same compound, the result in the data set with Mus musculus [8] was Active.
As to `CC(NC(=O)c1ccccc1)C(=O)OCC#N` (stereo not given), the T/C with Mus musculus [1] is 100. Also, the Activity in the data set on Mus musculus [2] is 2.91 mL; in the data set filed under Mus musculus [3], “Non-toxic”; in the data set with Mus musculus [5], 87 mg. Further, the inhibition in vivo at 20 mg/kg came to 43.3% in the data set with Mus musculus [4] and 25% in the data set on Mus musculus [6]. Moreover, in the data set on Mus musculus [8], the result was Active. For the same compound, the Survival with Mus musculus [7] was 9.7 days.
As for `N#CCOC(=O)C(Cc1ccccc1)NC(=O)OCc1ccccc1` (stereo not given), the Activity with Mus musculus [2] is 0.4 mL; in the data set listed under Mus musculus [3], “Non-toxic”; with Mus musculus [5], 54 mg. Moreover, the figures for the inhibition in vivo at 20 mg/kg with Mus musculus [4] and in the data set on Mus musculus [6] were 86% and 38%, respectively. Also, in the data set with Mus musculus [8], the outcome was Active.
On to `C[C@H](NC(=O)c1ccccc1)C(=O)OCC#N`, for which the T/C in the data set with Mus musculus [1] is reported as 101. The Activity was 0.1 mL with Mus musculus [2], “Non-toxic” in the data set listed under Mus musculus [3] and 56 mg in the data set on Mus musculus [5]. Further, the inhibition in vivo at 20 mg/kg was determined as 98.2% with Mus musculus [4] and 49% with Mus musculus [6]. In the data set on Mus musculus [8], the result was Active. Also, in the data set with Mus musculus [7], the Survival was determined as 9.8 days.
Turning to `CCC(C)C(NC(=O)c1ccccc1)C(=O)OCC#N` (stereo not given), in the data set on Mus musculus [1], the T/C came out at 122. Besides, the Activity with Mus musculus [2] is 2.97 mL; in the data set listed under Mus musculus [3], “Non-toxic”; with Mus musculus [5] it was 89 mg. The results for the inhibition in vivo at 20 mg/kg in the data set with Mus musculus [4] and in the data set on Mus musculus [6] were 46.6% and 18%, respectively. The Survival in the data set on Mus musculus [7] was found to be 11.8 days.
For the compound `N#CCOC(=O)[C@H](Cc1ccc(O)cc1)NC(=O)c1ccccc1`, the T/C in the data set with Mus musculus [1] amounted to 113. The Activity was 1.98 mL in the data set with Mus musculus [2], “Non-toxic” in the data set listed under Mus musculus [3] and 75 mg in the data set on Mus musculus [5]. Also, the inhibition in vivo at 20 mg/kg in the data set with Mus musculus [4] was 42.3%; in the data set on Mus musculus [6], 41%. Also, the Survival in the data set on Mus musculus [7] was 11.3 days.
Consider `N#CCOC(=O)CCCCCNC(=O)c1ccccc1`, for which the values for the Activity with Mus musculus [2], in the data set filed under Mus musculus [3] and in the data set with Mus musculus [5] were 2.73 mL, “Non-toxic” and 65 mg, respectively. Also, the inhibition in vivo at 20 mg/kg with Mus musculus [4] was 45.2%; in the data set on Mus musculus [6] it was 40%. The result in the data set on Mus musculus [8] was Active. Besides, the Survival in the data set on Mus musculus [7] stood at 10.3 days.
`N#CCOC(=O)CCCCCNC(=O)OCc1ccccc1`: the values for the Activity in the data set on Mus musculus [2], in the data set filed under Mus musculus [3] and in the data set with Mus musculus [5] were 1 mL, “Non-toxic” and 63 mg, respectively. The inhibition in vivo at 20 mg/kg with Mus musculus [4] turned out to be 54%; in the data set on Mus musculus [6], 28%. Also, the outcome in the data set on Mus musculus [8] was Active.
In the case of `CC(C)C[C@H](NC(=O)c1ccccc1)C(=O)OCC#N`, the T/C with Mus musculus [1] turned out to be 117. In addition, the Activity in the data set on Mus musculus [2] is 0.8 mL; in the data set listed under Mus musculus [3] it was “Non-toxic”; with Mus musculus [5], 77 mg. The inhibition in vivo at 20 mg/kg in the data set with Mus musculus [4] worked out at 87.2%; in the data set with Mus musculus [6], 29%. Also, in the data set with Mus musculus [7], the Survival stood at 11.3 days.
Consider `Sc1ncnc2nc[nH]c12` [MERCAPTOPURINE ANHYDROUS], for which the Activity with Mus musculus [2] came out at 0.7 mL. The inhibition in vivo at 20 mg/kg in the data set with Mus musculus [4] was 99.6%. Moreover, in the data set with Mus musculus [8], the outcome was Active.
For the compound `N#CCOC(=O)CNC(=O)OCc1ccccc1`, the Activity in the data set with Mus musculus [2] was 2.2 mL; in the data set filed under Mus musculus [3], “Non-toxic”; in the data set with Mus musculus [9] it was 58%; with Mus musculus [5] it was 48 mg. Besides, the results for the inhibition in vivo at 20 mg/kg with Mus musculus [4] and with Mus musculus [6] were 29% and 45%, respectively. Besides, the outcome in the data set on Mus musculus [8] was Active.
